Reference: ChEMBL document CHEMBL4725356, “Discovery of IACS-9439, a Potent, Exquisitely Selective, and Orally Bioavailable Inhibitor of CSF1R” (J Med Chem, 2020)

What was measured:
[1] = Volume of distribution at steady state in CD-1 mouse at 0.3 mg/kg, iv or 10 mg/kg, po and measured up to 24 hrs by LC-MS/MS analysis; assay type: ADME, organism-based; details: in vivo, read-out: Vdss
Outline: (§1)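 Each species was dosed IV at 0.3 mg/kg and PO as follows: mouse 10 mg/kg, rat 3, dog 3, monkey 1. Plasma PK parameters derived were CL, Vss, IV half-life and oral bioavailability (F%).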

[2] = Oral bioavailability in Beagle dog at 3 mg/kg and measured up to 24 hrs by LC-MS/MS analysis; assay type: ADME, organism-based, Canis lupus familiaris; details: in vivo; outline: as §1
[3] = Volume of distribution at steady state in Beagle dog at 0.3 mg/kg, iv or 3 mg/kg, po and measured up to 24 hrs by LC-MS/MS analysis; assay type: ADME, organism-based, Canis lupus familiaris; details: in vivo, read-out: Vdss; outline: as §1
[4] = Oral bioavailability in CD-1 mouse at 10 mg/kg and measured up to 24 hrs by LC-MS/MS analysis; assay type: ADME, organism-based; details: in vivo; outline: as §1
[5] = Oral bioavailability in cynomolgus monkey at 1 mg/kg and measured up to 24 hrs by LC-MS/MS analysis; assay type: ADME, organism-based, Macaca fascicularis; details: in vivo; outline: as §1
[6] = Oral bioavailability in Sprague-Dawley rat at 3 mg/kg and measured up to 24 hrs by LC-MS/MS analysis; assay type: ADME, organism-based; details: in vivo; outline: as §1
[7] = Volume of distribution at steady state in Sprague-Dawley rat at 0.3 mg/kg, iv or 3 mg/kg, po and measured up to 24 hrs by LC-MS/MS analysis; assay type: ADME, organism-based; details: in vivo, read-out: Vdss; outline: as §1
[8] = Volume of distribution at steady state in cynomolgus monkey at 0.3 mg/kg, iv or 1 mg/kg, po and measured up to 24 hrs by LC-MS/MS analysis; assay type: ADME, organism-based, Macaca fascicularis; details: in vivo, read-out: Vdss; outline: as §1

Row | SMILES | Vd [1] | bioavailability [2] | Vd [3] | bioavailability [4] | bioavailability [5] | bioavailability [6] | Vd [7] | Vd [8]
1 | COc1cc(OCc2ccnc(Nc3cnn(C)c3)n2)cc2sc(N[C@H]3CCCC[C@@H]3O)nc12 | 1 L/kg | 37% | 3 L/kg | 100% | 21% | 81% | 3.4 L/kg | 0.45 L/kg
2 | Nc1nccc(COc2ccc3nc(N[C@@H]4CCCC[C@H]4O)sc3c2)c1Cl | 1.8 L/kg | 34% | 1.3 L/kg | > 90% | 72% | 67% | 0.75 L/kg | 0.6 L/kg
